Assay: Toxicity liver stage against HepG2, at 10uM
Format: cell-based
Parameters: test concentration 10 uM, cell line HepG2-A16-CD81EGFP
Conditions: human, HepG2-A16-CD81EGFP cells; read-out: INHIBITION
How it was run: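 Uninfected HepG2-A16-CD81EGFP cells, 3 × 10^3 per well, 1536-well, plated on prespotted compound at 10 μM final, parasite-free screening media added to match infected plates; puromycin 10 μM positive, DMSO 0.5% negative; run in parallel with 48 h PbLuc assay at 37 °C, 5% CO2; viability by CellTiter-Glo luminescence, normalized to controls.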

Structure (SMILES) | cytotoxicity at 10 µM [%]
O=C(NCc1nnc2n1CCC2)c1cn(-c2cccc(Br)c2)nn1 | -4.3
CN1CCC(N2CCOC[C@H]2c2nc(-c3ccncc3)c[nH]2)CC1 | -5.15
CN(C[C@H]1CN2CC[C@H]1C[C@@H]2CNC(=O)c1ccco1)c1ccccc1 | -0.947
COCC(=O)Nc1ccc(-c2noc([C@@H]3CCCN3C(C)C)n2)cn1 | 0.994
CNC(=O)[C@@H]1[C@@H](OC(=O)Nc2ccccc2)C(=O)N(C)C12CCNCC2 | 6.38
COc1ccc2c(ccn2CC(=O)Nc2n[nH]c(C(C)C)n2)c1 | -6.72
O=C([C@H]1C[C@H]2OCC[C@H]2N(C(=O)c2cnccn2)C1)N1CCCCO1 | 12.7
Cn1cccc1C(=O)NCc1cnc2n1CCN(C(=O)c1ccoc1)C2 | 11.9
CN1CCCc2sc(C(=O)NCc3cccnc3)nc21 | 14.9
C[C@H]1C[C@H]2CN(C(=O)c3ccncn3)CC[C@@H]2O1 | 4.93
Cc1c(Cl)c(C(F)(F)F)nn1C(C)C(=O)NN1CCN(C)CC1 (stereo not drawn) | -7.85
CCCn1c(N2CCCCC2)nc2c(C)nn(C)c2c1=O | 11.8
COc1ccc(NC(C)=O)cc1S(=O)(=O)Nc1ccon1 | 1.08
O=C(NCCCO)C1(CC2CC(c3ccc(F)cc3)=NO2)CCOCC1 (stereo not drawn) | 1.41
CN1CCN([C@@H]2CN(C(=O)c3cc4ccc(F)cc4[nH]3)C[C@H]2O)CC1 | -10.4
COc1cc(CCC(=O)N2CCC(c3cnccn3)CC2)on1 | 3.1
Cc1ccc(S(=O)(=O)N2CC[C@@H]3C[C@H](NC(=O)c4[nH]ncc4Br)[C@@H]32)cc1 | 4.49
c1cc(CN2CCC(c3ccnc4nccn34)C2)ccn1 (stereo not drawn) | 1.58
c1cnc(Nc2cc(CCC3CCNCC3)ccn2)cn1 | 55.7
O=C(CO)N1CCC(CCc2ccnc(Nc3cnccn3)c2)CC1 | -0.459
Cc1nn(C)cc1CN1CCCC(n2c(=O)oc3ccc(Cl)cc32)C1 (stereo not drawn) | 4.88
CCN(CC)C(=O)CN1CCCC(c2nc(C)c3c(n2)N(C)CCC3)C1 (stereo not drawn) | 10.2

Structure (SMILES) | cytotoxicity at 10 µM [%]
CN1CCC(c2cccc(Cc3ccc(F)cc3)n2)CC1 | -3.45
CC(c1ccccc1F)N(C(=O)CSCC(N)=O)C1CC1 (stereo not drawn) | -54.9
Cc1nc(CNC(=O)CCCc2cccs2)no1 | -46.8
Cc1nnc2n1CCN(C(=O)C1CCN(Cc3ccccc3)CC1)C2 | 1.28
CNC(=O)C1CCCCN1C(=O)c1csc(-c2ccc(C)cc2)n1 (stereo not drawn) | 11.6
Cc1ccc(CNC(=O)Nc2nnc(C3CC3)s2)n1C | -1.61
CC(=O)N1CCC(NC(=O)c2ccccc2-n2cnnn2)CC1 | 6.87
CSc1cc2c(cc1NC(=O)NCC(=O)N(C)C)OCCO2 | -5.87
N#Cc1cccnc1NCc1cccc(C(=O)NCC2CCCCO2)c1 (stereo not drawn) | 5
c1cnn(C2CN(CCCOc3ccc4c(c3)OCO4)C2)c1 | -4.73
CN(C)CCCN(CCC#N)C(=O)Nc1ccc2[nH]ccc2c1 | -52.4
CCNC(=O)COc1ccccc1N1CCCC(C)C1 (stereo not drawn) | 8.06
CCOCc1ccccc1NC(=O)NC1CCN(c2ccccc2)C1 (stereo not drawn) | -6.31
CCN(C(=O)CCn1cccn1)C1CC1 | -6.16
Cc1ccc(NC(C)C(=O)NCc2cccs2)cc1C (stereo not drawn) | -16.4
CC(C)(C)NC(=O)C1CSCN1S(=O)(=O)c1cccc(F)c1 (stereo not drawn) | -16.7
CC(C)S(=O)(=O)NCC1CCCN(C(=O)c2ccc3c(c2)OCCO3)C1 (stereo not drawn) | -35.2
CS(=O)(=O)N1C[C@H]2N(c3ncccn3)CCC[C@@]2(C(=O)NCC2CC2)C1 | -110
O=C(c1ccccc1)N1CCO[C@@H]2CN(Cc3ccc[nH]3)C[C@@H]2C1 | -98
COCC(=O)N1CCc2nc(C)nc(NC(C)C)c2CC1 | -102
O=C(NC1CC(F)(F)C1)[C@]12COC[C@H]1CN(Cc1ccsc1)C2 | -109
O=C(C1CCC1)N1CC[C@@H]2CN(Cc3cccnc3)S(=O)(=O)[C@@H]2CC1 | -109

Structure (SMILES) | cytotoxicity at 10 µM [%]
O=C(c1ccoc1)N1CC[C@H]2C[C@@H](c3nnc(C4CC4)o3)O[C@@H]2C1 | -101
Cn1cccc1C(=O)N1CCc2ncnc(C3CC3)c2CC1 | 5.17
CC(C)c1ncc(CN2C[C@@H](CN3CCC(O)CC3)[C@@H](CO)C2)cn1 | -7.79
Cc1nc(C)c(C)c(N(C)CCCc2nccn2C)n1 | 8.52
CN1CCN(c2ncccn2)CC12CCC(=O)N(CC1CC1)CC2 (stereo not drawn) | 2.6
Cc1nc(C(C)C)sc1C(=O)N(C)Cc1nc(-c2ccccn2)no1 | -0.683
Cc1cccc(C(=O)N2CCCCC2c2ccc(CN(C)C)cc2)c1 (stereo not drawn) | -0.909
Cc1ccc(C(=O)N(Cc2cccnc2)C[C@@H]2CCC(=O)N2)s1 | -77.9
COc1cccc(CC2CN(C3CCCCC3)CCO2)c1 (stereo not drawn) | -11.9
CNc1nc(C(=O)N2CCC3(CCCN(CCOC)C3=O)C2)cs1 (stereo not drawn) | 7.55
CCN(Cc1noc(CC(C)C)n1)Cc1ncccc1C(=O)O | -37.2
O=c1[nH]cnc2c1CCN(S(=O)(=O)c1ccc(Cl)cc1)C2 | -1.68
O=C1NCC2(CCCN(C(=O)CCn3cnc4ccccc43)CC2)O1 (stereo not drawn) | -4.8
Cc1cnn(CCC(=O)N2CCN(C(=O)C(C)C)[C@@H]3CS(=O)(=O)C[C@@H]32)c1 | 2.47
CCn1c(C)cc(C(=O)N2C[C@@H](C(=O)O)[C@H](c3ccccc3)C2)c1C | -0.173
OC1(CNCCN2CCc3ccccc32)CNCCOC1 (stereo not drawn) | 10.7
COCCCC1CCCN(C(=O)CCc2csc(N)n2)C1 (stereo not drawn) | -2.66
O=C(O)C1CN(Cc2cnc(C3CCCCC3)nc2)CCO1 (stereo not drawn) | -6.08
CC(c1ccon1)N(C)Cc1cc(O)c2cc(F)ccc2n1 (stereo not drawn) | 5.5
CCCOCC1CCN(C(=O)c2cnc(C)nc2O)C1 (stereo not drawn) | -3.15
CC(C1CCN(C(=O)c2coc(CN3CCOCC3)c2)CC1)N(C)C (stereo not drawn) | -4.07
COc1ccc(CN2CCC3(CCCN(C)C3=O)C2)c(Cl)c1OC (stereo not drawn) | -1.24

Structure (SMILES) | cytotoxicity at 10 µM [%]
Cc1ccc(C)c(OCc2cc(C(=O)N(C)Cc3nonc3C)no2)c1 | -5.83
CCc1nnc(CN(CC)C(=O)C2CC(=O)N(C(C)(C)C)C2)o1 (stereo not drawn) | 1.56
Cc1nccn1CCC1CCN(c2ccncn2)CC1 | -9.14
Cc1ccsc1-c1nccn1C1CC(=O)N(C(C)C)C1 (stereo not drawn) | -9.73
COCCCC1(CO)CCCN(C(=O)c2cnc3c(c2)CCCC3)C1 (stereo not drawn) | -50.2
CCNc1ncc(-c2cc(-c3ccn(C)c3)nc(N)c2C#N)cn1 | 7.14
Cc1nc2ccccc2nc1CN1CCn2nc(CCC(=O)O)cc2C1 | -3.43
CCc1c(C)nc(C)nc1N1CCC(NCCSc2nnnn2C)CC1 | -15.9
CN(CCc1ccccn1)c1cc(N2CCCCC2)ncn1 | 3.61
CCOc1ccccc1OC1CCN(Cc2ccn(C)c(=O)c2)CC1 | 3.91
CC(C)C(NC(=O)NCCNc1cnccn1)c1cccs1 (stereo not drawn) | 0.0264
Cc1cc(C)n(CC2CN(CC(=O)NC3CCOCC3)CCO2)n1 (stereo not drawn) | -11.1
COc1cc(CCC(=O)NCC2CC2)ccc1OCC(F)(F)F | -4.81
O=C(c1ccco1)N1CCCC(c2cc(C(F)(F)F)[nH]n2)C1 (stereo not drawn) | -16.1
CCc1nc(CN(C(C)=O)C2CCN(CCc3cccs3)C2)no1 (stereo not drawn) | -4.62
O=C(CN1CCCC1Cn1cncn1)NCCOc1ccccc1 (stereo not drawn) | -7.52
CCn1ccnc1CN1CCN(Cc2cc(C#N)ccc2F)CC1 | -7.19
CC(C)=CCN1CCN(Cc2nccn2C)C(C)C1 (stereo not drawn) | -14.4
NC(=O)c1cccc(OCC(=O)N2CCCC(n3ccnc3)C2)c1 (stereo not drawn) | -9.37
CCn1c(C)nnc1CN(C)C1CCN(Cc2nnc(C3CC3)o2)C1 (stereo not drawn) | -11.6
CCN(CC1CCOC1)C(=O)Nc1ccc(N2CCOCC2)nc1 (stereo not drawn) | -2.45
CC(C(=O)NCC(F)(F)F)N1CCC(N2CCN(C)C2=O)CC1 (stereo not drawn) | 5.11

Structure (SMILES) | cytotoxicity at 10 µM [%]
COc1ccccc1C(O)CNC(=O)Nc1ccccn1 (stereo not drawn) | -11.9
COc1ccc(CCNC2CCCN(Cc3noc(C)n3)C2)cc1 (stereo not drawn) | -5.98
CCc1nc(CN(C)C2CCN(CCC(=O)N3CCCCC3)C2)no1 (stereo not drawn) | -13.4
Cn1cc(C(=O)NCc2ccc(N3CCCC3)nc2)ccc1=O | -3.72
Cc1cc(C2CCCN2C(=O)NCc2c(C)cc(C)[nH]c2=O)on1 (stereo not drawn) | -9.54
CC(C)c1nn(C)c(N(C)C)c1CNCCC(=O)NC1CCCC1 | -6.63
Cc1nc(C2CCCN(C(=O)c3ccco3)C2)no1 (stereo not drawn) | 0.529
CC(C)COCC(NC(=O)c1cccnc1)c1ccco1 (stereo not drawn) | -12.1
Cc1ncc(CNCC2CCCN2c2cccnn2)s1 (stereo not drawn) | 1.97
O=C(Cc1ccc2c(c1)OCCO2)N1CCCC(n2cccn2)C1 (stereo not drawn) | 7
CCN1c2ccc(-c3cncn3CCCn3ccnc3C)cc2CC1C (stereo not drawn) | -1.25
CN(Cc1cccc2cccnc12)C1CCS(=O)(=O)C1 (stereo not drawn) | -0.237
O=C(c1cnccn1)N1C[C@@H]2CCN(c3cnccn3)C[C@@H]2C1 | -100
CC(C)CN1CCC2(C1)CN(S(=O)(=O)c1cn(C)cn1)C2 | -116
CC(C)N1CCOCC2(CCN(c3cnccn3)CC2)C1 | -109
CNC(=O)[C@H]1C[C@@H]2CN(S(=O)(=O)c3ccc(F)cc3)C[C@@H]2N1C | -2.97
OCCOCc1n[nH]c2c1CN(Cc1ccccn1)C2 | -112
N#Cc1cccc(CN2C[C@H](NC(=O)C3CC3)[C@H]3OCCC[C@H]32)c1 | -0.155
CCOCCCNC(=O)c1nc2c(s1)CCCN2c1ccc(C)nn1 | 13.5
CCCS(=O)(=O)N1C[C@@H]2C[C@H](C(=O)N3CCCC3)[C@H](C1)O2 | -6.28

Reference: ChEMBL document CHEMBL4513216, “Probing the Open Global Health Chemical Diversity Library for Multistage-Active Starting Points for Next-Generation Antimalarials” (ACS Infect Dis, 2020)
